Measured values as given in ChEMBL document CHEMBL1126327, “Synthesis and antihypertensive activity of 3-[(substituted-carbonyl)amino]-2H-1-benzopyrans” (1992).

Tests used:
Assay type in all cases: functional
Rattus norvegicus [1] = test: Oral antihypertensive activity in spontaneously hypertensive rats at a dose of 1 mg/kg (po)
In short: (§1)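 Conscious spontaneously hypertensive rats (Okamoto-derived, 14-24 weeks old; systolic pressure >180 mmHg counted as hypertensive) dosed by oral needle into the esophagus as a solution or suspension in 1% w/v methylcellulose. Systolic pressure was taken by tail-cuff, each reading the mean of at least five recordings, before dosing and at intervals up to 6 h. The maximum fall was recorded.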

Rattus norvegicus [2] = test: Oral antihypertensive activity in spontaneously hypertensive rats at a dose of 3 mg/kg (po); in short: as §1
Rattus norvegicus [3] = test: Oral antihypertensive activity in spontaneously hypertensive rats at a dose of 10 mg/kg (po); in short: as §1
Rattus norvegicus [4] = test: Oral antihypertensive activity in spontaneously hypertensive rats at a dose of 0.3 mg/kg (po); in short: as §1
Rattus norvegicus [5] = test: Compound was evaluated for oral antihypertensive activity in spontaneously hypertensive rats at a dose of 0.1 mg/kg (po); in short: as §1
Rattus norvegicus [6] = test: Compound was evaluated for oral antihypertensive activity in spontaneously hypertensive rats at a dose of 1.0 mg/kg (po); in short: as §1
Rattus norvegicus [7] = test: Compound was evaluated for oral antihypertensive activity in spontaneously hypertensive rats at a dose of 10 mg/Kg (po); in short: as §1
Rattus norvegicus [8] = test: Compound was evaluated for oral antihypertensive activity in spontaneously hypertensive rats at a dose of 1 mg/Kg (po); in short: as §1
Rattus norvegicus [9] = test: Compound was evaluated for oral antihypertensive activity in spontaneously hypertensive rats at a dose of 3 mg/Kg (po); in short: as §1

## CC(C)(C)CC(=O)N[C@@H]1C(O)c2cc(C#N)ccc2OC1(C)C (some centres not stated)
Rattus norvegicus [1]
  Max fall in blood pressure: -9%
Rattus norvegicus [2]
  Max fall in blood pressure: -27%

## CNC(=O)N[C@@H]1C(O)c2cc(C#N)ccc2OC1(C)C (some centres not stated)
Rattus norvegicus [3]
  Max fall in blood pressure: -24%
Rattus norvegicus [2]
  Max fall in blood pressure: -8%

## CC(C)(C)C(=O)N[C@@H]1C(O)c2cc(C#N)ccc2OC1(C)C (some centres not stated)
Rattus norvegicus [4]
  Max fall in blood pressure: -30%
Rattus norvegicus [1]
  Max fall in blood pressure: -36%

## CC1(C)Oc2ccc(C#N)cc2C(O)[C@H]1NC(=O)NC1CCCCC1 (some centres not stated)
Rattus norvegicus [2]
  Max fall in blood pressure: -14%

## CC(C)(C)NC(=O)N[C@@H]1Cc2cc(C#N)ccc2OC1(C)C
Rattus norvegicus [4]
  Max fall in blood pressure: -27%

## CN(C)C(=O)N[C@@H]1C(O)c2cc(C#N)ccc2OC1(C)C (some centres not stated)
Rattus norvegicus [2]
  Max fall in blood pressure: -27%

## CCNC(=O)N[C@@H]1C(O)c2cc(C#N)ccc2OC1(C)C (some centres not stated)
Rattus norvegicus [1]
  Max fall in blood pressure: -13%
Rattus norvegicus [2]
  Max fall in blood pressure: -18%

## CC1(C)Oc2ccc(C#N)cc2C(O)[C@H]1NC(=O)c1ccccn1 (some centres not stated)
Rattus norvegicus [1]
  Max fall in blood pressure: -18%
Rattus norvegicus [2]
  Max fall in blood pressure: -15%

## CC(C)(C)OC(=O)N[C@@H]1Cc2cc(C#N)ccc2OC1(C)C
Rattus norvegicus [3]
  Max fall in blood pressure: -30%
Rattus norvegicus [2]
  Max fall in blood pressure: -26%

## CC(=O)N[C@@H]1C(O)c2cc(C#N)ccc2OC1(C)C (some centres not stated)
Rattus norvegicus [3]
  Max fall in blood pressure: -32%
Rattus norvegicus [2]
  Max fall in blood pressure: -14%

## CC(C)C(=O)N[C@@H]1C(O)c2cc(C#N)ccc2OC1(C)C (some centres not stated)
Rattus norvegicus [5]
  Max fall in blood pressure: -22%
Rattus norvegicus [4]
  Max fall in blood pressure: -39%

## CC(C)(C)NC(=O)N[C@@H]1C(O)c2cc(C#N)ccc2OC1(C)C (some centres not stated)
Rattus norvegicus [5]
  Max fall in blood pressure: -19%
Rattus norvegicus [4]
  Max fall in blood pressure: -40%
Rattus norvegicus [6]
  Max fall in blood pressure: -63%

## CC1(C)Oc2ccc(C#N)cc2C(O)[C@H]1NC(=O)c1ccc(F)cc1 (some centres not stated)
Rattus norvegicus [1]
  Max fall in blood pressure: -22%
Rattus norvegicus [2]
  Max fall in blood pressure: -42%

## CC(C)(C)OC(=O)N[C@@H]1C(O)c2cc(C#N)ccc2OC1(C)C (some centres not stated)
Rattus norvegicus [7]
  Max fall in blood pressure: -49%
Rattus norvegicus [8]
  Max fall in blood pressure: -14%
Rattus norvegicus [9]
  Max fall in blood pressure: -30%

## CC(C)(C)NC(=O)N[C@@H]1C(O)c2cc(Cl)ccc2OC1(C)C (some centres not stated)
Rattus norvegicus [4]
  Max fall in blood pressure: -16%
Rattus norvegicus [2]
  Max fall in blood pressure: -34%

## CCCNC(=O)N[C@@H]1C(O)c2cc(C#N)ccc2OC1(C)C (some centres not stated)
Rattus norvegicus [1]
  Max fall in blood pressure: -10%
Rattus norvegicus [2]
  Max fall in blood pressure: -32%

## CC1(C)Oc2ccc(C#N)cc2C(N2CCCC2=O)C1O (configuration not stated) [CROMAKALIM]
Rattus norvegicus [5]
  Max fall in blood pressure: -13%
Rattus norvegicus [4]
  Max fall in blood pressure: -39%
Rattus norvegicus [1]
  Max fall in blood pressure: -47%

## CC(C)(C)OC(=O)N[C@@H]1C(N)c2cc(C#N)ccc2OC1(C)C (some centres not stated)
Rattus norvegicus [3]
  Max fall in blood pressure: -25%

## CC(C)NC(=O)N[C@@H]1C(O)c2cc(C#N)ccc2OC1(C)C (some centres not stated)
Rattus norvegicus [4]
  Max fall in blood pressure: -22%
Rattus norvegicus [1]
  Max fall in blood pressure: -26%

## CC1(C)Oc2ccc(C#N)cc2C(O)[C@H]1NC(=O)c1ccccc1 (some centres not stated)
Rattus norvegicus [2]
  Max fall in blood pressure: -20%

## CC(C)(C)NC(=O)N[C@@H]1C(O)c2cc(C(F)(F)F)ccc2OC1(C)C (some centres not stated)
Rattus norvegicus [1]
  Max fall in blood pressure: -31%

## CC1(C)Oc2ccc(C#N)cc2C(O)[C@H]1NC(=O)c1ccc(F)c(F)c1 (some centres not stated)
Rattus norvegicus [1]
  Max fall in blood pressure: -6%
Rattus norvegicus [2]
  Max fall in blood pressure: -37%

## COC1c2cc(C#N)ccc2OC(C)(C)[C@@H]1NC(=O)OC(C)(C)C (some centres not stated)
Rattus norvegicus [2]
  Max fall in blood pressure: -39%

## CC1(C)Oc2ccc(C#N)cc2C(O)[C@H]1NC(=O)C1CCCCC1 (some centres not stated)
Rattus norvegicus [1]
  Max fall in blood pressure: -11%
Rattus norvegicus [2]
  Max fall in blood pressure: -9%

## CC(C)/N=C(\S)N[C@@H]1C(O)c2cc(C#N)ccc2OC1(C)C (some centres not stated)
Rattus norvegicus [4]
  Max fall in blood pressure: -49%

## CC1(C)Oc2ccc(C#N)cc2C(O)[C@H]1N1CCCCC1=O (some centres not stated)
Rattus norvegicus [3]
  Max fall in blood pressure: -16%
Rattus norvegicus [2]
  Max fall in blood pressure: -20%
